Results from ChEMBL document CHEMBL1122914, “Synthesis and biological activity of pentapeptide analogues of the potent angiotensin converting enzyme inhibitor 5(S)-benzamido-4-oxo-6-phenylhexanoyl-L-proline” (J Med Chem, 1985).

Assays:
Assay type in all cases: functional
[1] = Percent recovery of compound in rats over 24 hr when administered orally at a dose of 4.3 mg, 4.09(uCi); and activity calculated from bile of rats at time (5-6 h)
Outline: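 Adult male Sprague-Dawley rats were fasted overnight, with chow and water otherwise ad libitum. The tritiated proline-4-labelled analogue was given orally in dilute NaHCO3. Bile was collected at timed intervals and urine over 24 h. Aliquots were counted by liquid scintillation, with quench correction by automatic external standardization and a quench curve. Recovery was expressed as percent of the dosed radioactivity.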

Rattus norvegicus [2] = test: Compound was evaluated for maximum effect in hypertensive rats by peroral administration at a dose of 6.4 mg/kg; details: route oral
Outline: (§1)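 One-clip/two-kidney renal hypertension was induced with a silver clip on the left renal artery, leaving the other kidney intact. Several weeks later, rats were cannulated and those with mean pressure above 160 mmHg were used. Four conscious rats per compound received an oral dose in 0.25% methylcellulose (5 mL/kg), and two received vehicle only. Mean aortic pressure was read before dosing, hourly for 8 h, and at 24 h.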

Rattus norvegicus [3] = test: Compound was evaluated for change in blood pressure value in hypertensive rats by peroral administration at a dose of 6.4 mg/kg at 8 hr; details: route oral; outline: as §1
Rattus norvegicus [4] = test: Compound was evaluated for its base line value in hypertensive rats by peroral administration at a dose of 6.4 mg/kg; details: route oral; outline: as §1
Rattus norvegicus [5] = test: Compound was evaluated for its base line value on hypertensive rats by peroral administration at a dose of 3.0 mg/kg; details: route oral
Rattus norvegicus [6] = test: Compound was evaluated for itschange in blood pressure value on hypertensive rats by peroral administration at a dose of 3.0 mg/kgat 4 hr; details: dose 3 mg/kg; route oral; outline: as §1
Rattus norvegicus [7] = test: Compound was evaluated for its maximum effect value on hypertensive rats by peroral administration at a dose of 3.0 mg/kg; details: route oral
Rattus norvegicus [8] = test: Compound was evaluated for itschange in blood pressure value on hypertensive rats by peroral administration at a dose of 30 mg/kg at 8 hr; details: route oral
Rattus norvegicus [9] = test: Compound was evaluated for its base line value on hypertensive rats by peroral administration at a dose of 30 mg/kg; details: route oral
Rattus norvegicus [10] = test: Compound was evaluated for its maximum effect value on hypertensive rats by peroral administration at a dose of 30 mg/kg; details: route oral
Rattus norvegicus [11] = test: Compound was evaluated for change in blood pressure in hypertensive rats by peroral administration at a dose of 3.0 mg/kg at 1 hr; details: route oral
Rattus norvegicus [12] = test: Compound was evaluated for maximum effect in hypertensive rats by peroral administration at a dose of 3.0 mg/kg; details: route oral

[3H]C1CC(C(=O)O)N(C(=O)CCC(=O)C(Cc2ccccc2)NC(=O)C(CCCCN)NC(=O)C2CCC2)C1 (configuration not stated)
Recovered radioactivity [1]: 1.42%

CC(CC(=O)C(Cc1ccccc1)NC(=O)C(CCCCN)NC(=O)C1CCC1)C(=O)N1CCCC1C(=O)O.O=C(O)C(F)(F)F (configuration not stated)
Mean aortic blood pressure (Rattus norvegicus [2]): 181 mmHg
Mean aortic blood pressure (Rattus norvegicus [3]): -5 mmHg
Mean aortic blood pressure (Rattus norvegicus [4]): 186 mmHg

NCCCCC(NC(=O)C1CCC1)C(=O)NC(Cc1ccccc1)C(=O)CCC(=O)N1CCCC1C(=O)O.O=C(O)C(F)(F)F (configuration not stated)
Mean aortic blood pressure (Rattus norvegicus [5]): 195 mmHg
Mean aortic blood pressure (Rattus norvegicus [6]): -22 mmHg
Mean aortic blood pressure (Rattus norvegicus [7]): 173 mmHg

O=C(N[C@@H](Cc1ccccc1)C(=O)CCC(=O)N1CCC[C@H]1C(=O)O)c1ccccc1
Mean aortic blood pressure (Rattus norvegicus [8]): -12 mmHg
Mean aortic blood pressure (Rattus norvegicus [9]): 190 mmHg
Mean aortic blood pressure (Rattus norvegicus [10]): 178 mmHg

C[C@H](CS)C(=O)N1CCC[C@H]1C(=O)O [CAPTOPRIL]
Mean aortic blood pressure (Rattus norvegicus [11]): -93 mmHg
Mean aortic blood pressure (Rattus norvegicus [12]): 99 mmHg
